Experimental data taken from ChEMBL document CHEMBL1134988, “Prodrugs of 4'-demethyl-4-deoxypodophyllotoxin: synthesis and evaluation of the antitumor activity” (2002).
Calls of active or inactive are those of the source. No cut-off for these calls is given here.

Tests used:
[1] = test system: Mus musculus; experiment: Antitumor activity against Lewis lung carcinoma (LLC) cells transplanted s.c. into the auxiliary region of the BDF1 mice at a maximum tolerated dose of 0.3 mmol/kg/day; format: functional
Procedure, shortened: (§1)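 BDF1 mice carried sc LLC grafts in the axillary region. Starting 24 h after implantation, doses were given ip on days 1, 5 and 9. Tumour length and width were measured on day 17 and TV = L×W²/2. Inhibition rate (%) was the reduction in mean TV relative to the control group.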

[2] = test system: SK-MEL-2; experiment: In vitro cytotoxicity against SK-MEL-2 (human melanoma) cell line.; format: functional; conditions: read-out: ED50 (the source's name)
[3] = test system: A549; experiment: In vitro cytotoxicity against A549 (human lung carcinoma) cell line.; format: functional; conditions: read-out: ED50 (the source's name)
[4] = test system: MCF7; experiment: In vitro cytotoxicity against MCF-7 (human breast carcinoma) cell line.; format: functional; conditions: read-out: ED50 (the source's name)
[5] = test system: Mus musculus; experiment: Antitumor activity against Lewis lung carcinoma (LLC) cells transplanted s.c. into the auxiliary region of the BDF1 mice at a formulable dose of 0.06 mmol/kg/day; format: functional
Procedure, shortened: (§2)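 LLC cells implanted sc in the axillary region of BDF1 mice. Dosing began 24 h later: ip injection on days 1, 5 and 9 in 5% DMSO/15% Cremophore in saline. Tumour length and width measured on day 17, with TV = L×W²/2. IR (%) = (mean control TV − mean treated TV)/mean control TV × 100.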

[6] = test system: Mus musculus; experiment: Antitumor activity against Lewis lung carcinoma (LLC) cells transplanted s.c. into the auxiliary region of the BDF1 mice at a maximum tolerated dose of 0.36 mmol/kg/day; format: functional; procedure, shortened: as §1
[7] = test system: Mus musculus; experiment: Antitumor activity against Lewis lung carcinoma (LLC) cells transplanted s.c. into the auxiliary region of the BDF1 mice at a maximum tolerated dose of 0.06 mmol/kg/day; format: functional; procedure, shortened: as §1
[8] = test system: Mus musculus; experiment: Antitumor activity against Lewis lung carcinoma (LLC) cells transplanted s.c. into the auxiliary region of the BDF1 mice at a formulable dose of 0.06 mmol/kg/day; Not active; format: functional, organism-based; procedure, shortened: as §2
[9] = test system: Mus musculus; experiment: Antitumor activity against Lewis lung carcinoma (LLC) cells transplanted s.c. into the auxiliary region of the BDF1 mice at a maximum tolerated dose of 0.42 mmol/kg/day; format: functional; procedure, shortened: as §1

| Compound | Inhibition rate [1] [%] | EC50 [2] [nM] | EC50 [3] [nM] | EC50 [4] [nM] | Inhibition rate [5] [%] | Inhibition rate [6] [%] | Inhibition rate [7] [%] | Inhibition rate [8] | Inhibition rate [9] [%] |
| --- | --- | --- | --- | --- | --- | --- | --- | --- | --- |
| COc1cc([C@@H]2c3cc4c(cc3C[C@H]3COC(=O)[C@@H]32)OCO4)cc(OC)c1OC(=O)[C@H](C)N | 41 | 9 | 22 | 11 | – | – | – | – | – |
| COc1cc([C@@H]2c3cc4c(cc3C[C@H]3COC(=O)[C@@H]32)OCO4)cc(OC)c1OC(=O)Nc1ccc(F)cc1 | – | 78 | 86 | 76 | 69 | – | – | – | – |
| COc1cc([C@@H]2c3cc4c(cc3C[C@H]3COC(=O)[C@@H]32)OCO4)cc(OC)c1OC(=O)OCCCl | – | 72 | 92 | 88 | – | – | – | – | – |
| COc1cc([C@@H]2c3cc4c(cc3C[C@H]3COC(=O)[C@@H]32)OCO4)cc(OC)c1OC(=O)CCCN | – | 91 | 92 | 89 | – | 85 | – | – | – |
| COc1cc([C@@H]2c3cc4c(cc3C[C@H]3COC(=O)[C@@H]32)OCO4)cc(OC)c1OC [DESOXYPODOPHYLLOTOXIN] | – | 14 | 23 | 11 | 59 | – | – | – | – |
| COc1cc([C@@H]2c3cc4c(cc3C[C@H]3COC(=O)[C@@H]32)OCO4)cc(OC)c1OC(=O)CCN | 85 | 79 | 97 | 83 | – | – | – | – | – |
| COc1cc([C@@H]2c3cc4c(cc3C[C@H]3COC(=O)[C@@H]32)OCO4)cc(OC)c1OCc1ccc(N)cc1 | 80 | 152 | 114 | 99 | – | – | – | – | – |
| COc1cc([C@@H]2c3cc4c(cc3C[C@H]3COC(=O)[C@@H]32)OCO4)cc(OC)c1OC(=O)CCCCCN | – | 77 | 89 | 72 | – | – | 89 | – | – |
| COc1cc([C@@H]2c3cc4c(cc3C[C@H]3COC(=O)[C@@H]32)OCO4)cc(OC)c1OC(=O)[C@@H](N)Cc1ccccc1 | – | 59 | 87 | 72 | – | 80 | – | – | – |
| COc1cc([C@@H]2c3cc4c(cc3C[C@H]3COC(=O)[C@@H]32)OCO4)cc(OC)c1OC(=O)CN | 33 | 34 | 12 | 31 | – | – | – | – | – |
| COc1ccc(NC(=O)Oc2c(OC)cc([C@@H]3c4cc5c(cc4C[C@H]4COC(=O)[C@@H]43)OCO5)cc2OC)cc1 | – | 89 | 96 | 93 | – | – | – | inactive | – |
| COc1cc([C@@H]2c3cc4c(cc3[C@@H](O[C@@H]3O[C@@H]5CO[C@@H](C)O[C@H]5[C@H](O)[C@H]3O)[C@H]3COC(=O)[C@H]23)OCO4)cc(OC)c1O [ETOPOSIDE] | – | – | 1900 | – | 78 | – | – | – | – |
| COc1cc([C@@H]2c3cc4c(cc3C[C@H]3COC(=O)[C@@H]32)OCO4)cc(OC)c1OC(=O)NCCO | – | 59 | 62 | 46 | 95 | – | – | – | – |
| COc1cc([C@@H]2c3cc4c(cc3C[C@H]3COC(=O)[C@@H]32)OCO4)cc(OC)c1OC(=O)NC1CCCCC1 | – | 152 | 163 | 197 | – | – | – | inactive | – |
| COc1cc([C@@H]2c3cc4c(cc3C[C@H]3COC(=O)[C@@H]32)OCO4)cc(OC)c1O [4'-DEMETHYLDEOXYPODOPHYLLOTOXIN] | – | 12 | 15 | 18 | 13 | – | – | – | – |
| COc1cc([C@@H]2c3cc4c(cc3C[C@H]3COC(=O)[C@@H]32)OCO4)cc(OC)c1OC(=O)NC(C)C | – | 165 | 153 | 166 | – | – | – | inactive | – |
| COc1cc([C@@H]2c3cc4c(cc3C[C@H]3COC(=O)[C@@H]32)OCO4)cc(OC)c1OC(=O)CCCCCCCN | – | 61 | 74 | 69 | – | – | – | – | 80 |
| CCNC(=O)Oc1c(OC)cc([C@@H]2c3cc4c(cc3C[C@H]3COC(=O)[C@@H]32)OCO4)cc1OC | – | 143 | 132 | 142 | – | – | – | inactive | – |
